A selection: hits, their analogues and other compounds. The true share with any hit is near 2.3%.
TRPC6 act = activates the mouse TRPC6 cation channel; HEK293-TRPC6 membrane potential dye fluorescence; active compounds read high; B-score at 10 µM; 0.13% of 310,000 active; AID 2550;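 active = B-score of the integrated fluorescence ratio above library mean plus 3 SD, and starting fluorescence ratio within library mean plus 5 SD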;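 note: higher score means more depolarization so channel activation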
Target sequence (Q61143 whole entry, looked up): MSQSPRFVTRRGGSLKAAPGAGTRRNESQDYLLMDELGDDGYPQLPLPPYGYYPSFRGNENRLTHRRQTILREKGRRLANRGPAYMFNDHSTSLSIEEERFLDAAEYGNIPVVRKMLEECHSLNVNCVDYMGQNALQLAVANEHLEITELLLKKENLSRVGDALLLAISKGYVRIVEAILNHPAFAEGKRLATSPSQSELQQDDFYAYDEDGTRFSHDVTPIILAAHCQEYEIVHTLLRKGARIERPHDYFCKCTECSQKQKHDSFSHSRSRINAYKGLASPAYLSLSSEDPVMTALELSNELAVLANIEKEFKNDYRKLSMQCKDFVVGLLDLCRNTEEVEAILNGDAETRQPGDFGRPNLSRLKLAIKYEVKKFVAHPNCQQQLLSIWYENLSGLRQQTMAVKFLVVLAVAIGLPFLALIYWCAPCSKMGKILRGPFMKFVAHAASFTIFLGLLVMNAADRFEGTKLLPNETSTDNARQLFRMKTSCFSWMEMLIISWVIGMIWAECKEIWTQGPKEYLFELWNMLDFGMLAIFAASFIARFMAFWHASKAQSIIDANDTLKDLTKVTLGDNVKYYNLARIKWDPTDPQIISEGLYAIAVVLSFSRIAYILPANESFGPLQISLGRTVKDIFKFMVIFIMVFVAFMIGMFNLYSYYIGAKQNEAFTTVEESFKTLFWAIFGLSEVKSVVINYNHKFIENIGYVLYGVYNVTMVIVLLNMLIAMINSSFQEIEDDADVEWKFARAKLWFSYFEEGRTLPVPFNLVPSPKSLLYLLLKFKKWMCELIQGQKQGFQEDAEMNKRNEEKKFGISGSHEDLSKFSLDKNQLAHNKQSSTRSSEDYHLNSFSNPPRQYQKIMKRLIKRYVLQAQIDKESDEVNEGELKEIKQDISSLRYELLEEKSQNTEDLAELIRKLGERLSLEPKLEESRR
TRPC4 PAM = allosterically enhances the mouse TRPC4 cation channel; Q9QUQ5; HEK293 TRPC4beta/mu-opioid, DAMGO EC20, Fluo-4 Ca2+ flux; active compounds read high; B-score at 10 µM; 0.42% of 310,000 active; AID 2227;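 active = B-score of calcium response area above 5 SD of library B-scores, with initial fluorescence ratio within 5 SD of library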
TRPC4 inh = TRPC4 (mouse) channel inhibition. Q9QUQ5. HEK293 TRPC4beta/mu-opioid, DAMGO-evoked Fluo4 calcium flux; active compounds read low. AID 2247. 0.39% of 300,000 active. B-score at 10 µM;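 active = B-score over 3 SD under the library average, no early fluorescence shift, positive overall ratio signal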
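System: stable TRPC4beta/mu-opioid receptor HEK293 cells; Dosing: single-point compound dosing; Measured by: Fluo4 Ca2+ flux fluorescence; Read-out basis: per-well B score of integrated baseline-normalized Fluo4 ratio.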
TRPC4 agonist = TRPC4 (mouse) channel activation; HEK293 TRPC4beta/mu-opioid, Fluo4 calcium fluorescence; active compounds read high; 0.49% of 310,000 active; B-score at 10 µM;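 active = B-score above 5 SD of library B-scores, and initial fluorescence ratio not above library mean plus 5 SD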;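 note: positive B-score marks a calcium rise read as TRPC4 activation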
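system = HEK293 cells stably co-expressing mouse TRPC4beta and mu-opioid receptor | schedule = Fluo4 dye loading 45 min at room temperature, 110 s recording | measure = B-scored integrated calcium fluorescence ratio | signal = Fluo4 calcium-sensitive dye fluorescence, kinetic, 1 Hz baseline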
TRPC6 inh = blocks the mouse TRPC6 cation channel | Q61143 | B-score at 10 µM | AID 2553 | 1.1% of 310,000 active | HEK293-TRPC6, membrane potential dye, ACh-evoked depolarization; active compounds read low;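 active = B-score under library mean minus 3 SD, initial fluorescence not abnormally high, positive integrated signal ratio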;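 note: B-score derived from integrated fluorescence ratio over the kinetic read; more negative B-score means stronger inhibition of depolarization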
TRPC4 sel inh 2 = second selectivity test of TRPC6 inhibitors: effect on mouse TRPC4. HEK293 TRPC4/MOR, membrane potential dye fluorescence; channel activated by saturating DAMGO dose. AID 2776. inhibition, % at 10 µM. 42% of 920 active. shares compounds with TRPC6 inh;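 active = compounds whose fluorescence signal differed from control wells by over 3 SD, either direction, in both duplicate plates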
TRPC4 spec = mouse TRPC4 off-target activity of TRPC6 inhibitors; shares compounds with TRPC6 inh; HEK293 TRPC4/mu-opioid, membrane potential fluorescence; activity change, negative = inhibition, % at 10 µM; 61% of 920 active;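 active = rise or fall in signal beyond 3 SD of buffer-only wells in both replicate plates, either sign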;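 note: integrated kinetic ratio of fluorescence range over baseline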
HEK293 MPD ctr 2-1 = second check of TRPC6 inhibitor effects in parental HEK293 cells. shares compounds with TRPC6 inh. parental HEK293 membrane potential dye fluorescence; maximal acetylcholine challenge after compound addition. signal change vs control, % at 10 µM. 31% of 920 active;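 active = membrane potential signal moving either way by over 3 SD of the maximum-effect control, in both duplicate plates, meaning non-specific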
HEK293 MPD ctr-1 = checks TRPC6 inhibitor effects in parental HEK293 cells | shares compounds with TRPC6 inh | parental HEK293 membrane potential dye fluorescence | membrane potential signal change, % at 10 µM | 60% of 920 active | AID 2780;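 active = membrane potential signal shifting up or down by more than 3 SD of buffer-only wells, on both duplicate plates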
HEK293 MPD ctr-2 = counter-screen for TRPC6 modulators: effect in parental HEK293 cells. membrane potential signal change, % at 10 µM. membrane potential dye fluorescence. AID 488924. shares compounds with TRPC6 inh. 51% of 2,400 active;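 active = membrane potential signal moves up or down beyond 5 SD from buffer-only wells, on both duplicate plates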
HEK293 MPD ctr 2-2 = second check of TRPC6 modulator effects in parental HEK293 cells; AID 488926; shares compounds with TRPC6 inh; 14% of 2,400 active; membrane potential dye fluorescence; after compound, maximal acetylcholine stimulation; inhibition, % at 10 µM;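 active = membrane potential signal drops by more than 5 SD from the mean control signal, in both duplicate plates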
TRPC4/MOR mod = selectivity of TRPC6 modulators against mouse TRPC4; shares compounds with TRPC6 inh; HEK293 TRPC4/mu-opioid, membrane potential fluorescence; percent change from control (negative = decrease, positive = increase), % at 10 µM; 69% of 2,400 active; AID 488927;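 active = membrane potential signal moved up or down beyond 5 SD of buffer control wells, in both duplicate plates, actives on both sides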
TRPC4/MOR inh 2 = second check of whether TRPC6 modulators also affect mouse TRPC4 | shares compounds with TRPC6 inh | HEK293 TRPC4/mu-opioid, membrane potential dye fluorescence; stimulated with maximal-effect DAMGO | inhibition, % at 10 µM | 55% of 2,400 active | AID 488928;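 active = drop in membrane potential signal beyond 5 SD of the control wells in both duplicate plates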;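 note: TRPC4 counter screen for TRPC6 hits run under conditions tuned for TRPC6 not TRPC4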
TRPC6 block conf = mouse TRPC6 inhibitor confirmation; shares compounds with TRPC6 inh; HEK293-TRPC6, membrane potential dye, ACh-evoked depolarization; inhibition, % at 10 µM; 43% of 3,300 active; AID 488960;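 active = fluorescence ratio falls more than 5 SD below the full-stimulation control mean, in both duplicate runs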;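 note: integrated fluorescence ratio of peak minus minimum over baseline after agonist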
TRPC6 act conf = mouse TRPC6 activator confirmation | activation, % at 10 µM | shares compounds with TRPC6 inh | HEK293-TRPC6 membrane potential dye fluorescence, FDSS | AID 488961 | 11% of 2,800 active;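 active = ratio signal rise beyond 5 SD above unstimulated control wells' mean, seen in both duplicate runs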
Large screens that a line does not name were inactive (follow-up assays come after a bar, where shown).

Cc1cc(C)c2nc(N3CCC(C(=O)NCCCN4CCCCC4)CC3)sc2c1	TRPC6 inh -8.8 | TRPC4 sel inh 2 74% | TRPC4 spec 2.6% | HEK293 MPD ctr 2-1 inactive | HEK293 MPD ctr-1 2.9% | TRPC6 block conf 52% | TRPC6 act conf inactive
Cc1oc2c(CN3CCC(C)CC3)c(O)ccc2c(=O)c1-c1ccccc1	none
COCCCNC(=O)CCC(=O)NNc1nc2ccccc2c2nc(C)nn12	none
COc1ccc(-c2nc(-c3cccs3)c(-c3cccs3)[nH]2)cc1OC	TRPC6 inh -5.5 | HEK293 MPD ctr-2 inactive | HEK293 MPD ctr 2-2 inactive | TRPC4/MOR mod inactive | TRPC4/MOR inh 2 inactive | TRPC6 block conf inactive | TRPC6 act conf inactive
S=C(NC1CCCC1)N1CCN(c2ncccn2)CC1	none
Cc1cccc(NS(=O)(=O)c2cccc(C(=O)N3CCN(S(=O)(=O)c4ccccc4)CC3)c2)c1	TRPC6 act 13, TRPC6 inh -13 | HEK293 MPD ctr-2 inactive | HEK293 MPD ctr 2-2 inactive | TRPC4/MOR mod inactive | TRPC4/MOR inh 2 inactive | TRPC6 block conf 110% | TRPC6 act conf 132%
CCOC(=O)c1[nH]ncc1CN1CCCC(C(=O)c2ccc(SC)cc2)C1 (stereo not given)	TRPC6 inh -5.7 | HEK293 MPD ctr-2 inactive | HEK293 MPD ctr 2-2 inactive | TRPC4/MOR mod 11% | TRPC4/MOR inh 2 30% | TRPC6 block conf inactive
c1ccc(CN2CCN(C3=Nc4cccc5cccc3c45)CC2)cc1	TRPC6 inh -8.17 | HEK293 MPD ctr-2 -191.0% | HEK293 MPD ctr 2-2 inactive | TRPC4/MOR mod -50.5% | TRPC4/MOR inh 2 71.5% | TRPC6 block conf 68.0% | TRPC6 act conf inactive
CCC1CN(C(=O)N2CCC(C(=O)NCCc3ccc(OC)cc3OC)CC2)c2ccccc2O1 (stereo not given)	none
Cc1cccn2c(=O)c3cc(C(=O)NCC4CCCO4)c(=N)n(C4CCCC4)c3nc12 (stereo not given)	TRPC6 inh -5.77 | HEK293 MPD ctr-2 -81.5% | HEK293 MPD ctr 2-2 inactive | TRPC4/MOR mod -16.5% | TRPC4/MOR inh 2 31.5% | TRPC6 block conf inactive | TRPC6 act conf inactive
Cc1cc(OCC(=O)NC(C)C)cc(C)c1Br	none
COCCCn1c(=N)c(C(=O)NCC2CCCO2)cc2c(=O)n3cccc(C)c3nc21 (stereo not given)	TRPC6 inh -6.38 | HEK293 MPD ctr-2 146.0% | HEK293 MPD ctr 2-2 79.5% | TRPC4/MOR mod 20.5% | TRPC4/MOR inh 2 27.5% | TRPC6 block conf 40.5% | TRPC6 act conf inactive
COc1cccc(CN2CC(C(=O)N(C)C3CCOCC3)CCC2=O)c1 (stereo not given)	none

Screening results: PubChem, Johns Hopkins Ion Channel Center
